Measurements from ChEMBL document CHEMBL1811868, “Structure-activity relationship of 2-hydroxy-2-aryl-2,3-dihydro-imidazo[1,2-a]pyrimidinium salts and 2N-substituted 4(5)-aryl-2-amino-1H-imidazoles as inhibitors of biofilm formation by Salmonella Typhimurium and Pseudomonas aeruginosa” (Bioorg Med Chem, 2011).
The source made the active and inactive calls. Unless noted, no cut-off for these calls is given here.

Columns and labels:
Salmonella typhimurium [1] = assay: Antimicrobial activity against Salmonella Typhimurium ATCC 14028 assessed as inhibition of planktonic cell growth at IC50 after 24 hrs by […]; type: functional, organism-based; conditions: Salmonella enterica subsp. enterica serovar Typhimurium
How it was run: (§1)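 Planktonic growth was followed by Bioscreen growth curves, not by crystal violet. Overnight cultures were diluted 1:200 in TSB 1/20 and received compound serially diluted in DMSO or EtOH, in triplicate, with solvent controls. Plates were shaken at 25 °C for at least 24 h, reading A600 every 15 min.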

Pseudomonas aeruginosa [2] = assay: Antimicrobial activity against Pseudomonas aeruginosa PA14 assessed as inhibition of planktonic cell growth at IC50 after 24 hrs by […]; type: functional, organism-based; how it was run: as §1
Pseudomonas aeruginosa [3] = assay: Antimicrobial activity against Pseudomonas aeruginosa PA14 assessed as inhibition of planktonic cell growth at 40 uM after 24 hrs by […]; type: functional, organism-based; how it was run: as §1
Salmonella typhimurium [4] = assay: Antimicrobial activity against Salmonella Typhimurium ATCC 14028 assessed as inhibition of planktonic cell growth at 200 uM after 24 hrs by […]; type: functional, organism-based; conditions: Salmonella enterica subsp. enterica serovar Typhimurium; how it was run: as §1
Salmonella typhimurium [5] = assay: Antimicrobial activity against Salmonella Typhimurium ATCC 14028 assessed as inhibition of biofilm formation after 24 hrs by spectrophotometry; type: functional, organism-based, Salmonella enterica subsp. enterica serovar Typhimurium; conditions: Salmonella enterica, ATCC 14028, 24 h
How it was run: (§2)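 Static peg-lid biofilm prevention assay. Twofold serial dilutions in TSB diluted 1/20, 2–3 repeats per compound. Overnight S. Typhimurium ATCC14028 (LB-grown) or P. aeruginosa PA14 (TSB-grown) cultures were diluted 1:100, giving ~10^6 cells/well, then incubated 24 h at 25 °C without shaking. Pegs were PBS-washed, stained 30 min with 0.1% crystal violet, extracted with 30% acetic acid and read at OD570. IC50 was fitted from the concentration gradient.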

Pseudomonas aeruginosa [6] = assay: Antimicrobial activity against Pseudomonas aeruginosa PA14 assessed as inhibition of biofilm formation after 24 hrs by spectrophotometry; type: functional, organism-based; conditions: PA14, 24 h; how it was run: as §2
Salmonella typhimurium [7] = assay: Antimicrobial activity against Salmonella Typhimurium ATCC 14028 assessed as inhibition of planktonic cell growth at 20 uM after 24 hrs by […]; type: functional, organism-based; conditions: Salmonella enterica subsp. enterica serovar Typhimurium; how it was run: as §1
Pseudomonas aeruginosa [8] = assay: Antimicrobial activity against Pseudomonas aeruginosa PA14 assessed as inhibition of planktonic cell growth at 20 uM after 24 hrs by […]; type: functional, organism-based; how it was run: as §1
Salmonella typhimurium [9] = assay: Antimicrobial activity against Salmonella Typhimurium ATCC 14028 assessed as inhibition of planktonic cell growth at 40 uM after 24 hrs by […]; type: functional, organism-based; conditions: Salmonella enterica subsp. enterica serovar Typhimurium; how it was run: as §1
Pseudomonas aeruginosa [10] = assay: Antimicrobial activity against Pseudomonas aeruginosa PA14 assessed as inhibition of planktonic cell growth at 100 uM after 24 hrs by […]; type: functional, organism-based; how it was run: as §1
Salmonella typhimurium [11] = assay: Antimicrobial activity against Salmonella Typhimurium ATCC 14028 assessed as inhibition of planktonic cell growth at 80 uM after 24 hrs by […]; type: functional, organism-based; conditions: Salmonella enterica subsp. enterica serovar Typhimurium; how it was run: as §1
Pseudomonas aeruginosa [12] = assay: Antimicrobial activity against Pseudomonas aeruginosa PA14 assessed as inhibition of planktonic cell growth at 5 uM after 24 hrs by […]; type: functional, organism-based; how it was run: as §1
Pseudomonas aeruginosa [13] = assay: Antimicrobial activity against Pseudomonas aeruginosa PA14 assessed as inhibition of planktonic cell growth at 80 uM after 24 hrs by […]; type: functional, organism-based; how it was run: as §1
Pseudomonas aeruginosa [14] = assay: Antimicrobial activity against Pseudomonas aeruginosa PA14 assessed as inhibition of planktonic cell growth at 10 uM after 24 hrs by […]; type: functional, organism-based; how it was run: as §1
Salmonella typhimurium [15] = assay: Antimicrobial activity against Salmonella Typhimurium ATCC 14028 assessed as inhibition of planktonic cell growth at 150 uM after 24 hrs by […]; type: functional, organism-based; conditions: Salmonella enterica subsp. enterica serovar Typhimurium; how it was run: as §1
Pseudomonas aeruginosa [16] = assay: Antimicrobial activity against Pseudomonas aeruginosa PA14 assessed as inhibition of biofilm formation at 25 to 50 uM after 24 hrs by spectrophotometry; type: functional; how it was run: as §2

## Nc1ncc(-c2ccc(F)cc2)[nH]1
Salmonella typhimurium [1]
  growth inhibition (GI): inactive
Pseudomonas aeruginosa [2]
  growth inhibition (GI): inactive
Pseudomonas aeruginosa [3]
  growth inhibition (GI): inactive
Salmonella typhimurium [4]
  growth inhibition (GI): inactive

## CCCCNc1ncc(-c2ccc(Br)cc2)[nH]1
Salmonella typhimurium [5]
  IC50: 7.1 µM
Salmonella typhimurium [1]
  growth inhibition (GI): inactive
Pseudomonas aeruginosa [6]
  IC50: 9.8 µM
Pseudomonas aeruginosa [2]
  growth inhibition (GI): inactive
Salmonella typhimurium [7]
  growth inhibition (GI): inactive
Pseudomonas aeruginosa [8]
  growth inhibition (GI): inactive

## Nc1ncc(-c2ccc([N+](=O)[O-])cc2)[nH]1
Salmonella typhimurium [1]
  growth inhibition (GI): inactive
Salmonella typhimurium [9]
  growth inhibition (GI): Active
Pseudomonas aeruginosa [2]
  growth inhibition (GI): inactive
Pseudomonas aeruginosa [3]
  growth inhibition (GI): inactive
Pseudomonas aeruginosa [10]
  growth inhibition (GI): Active

## c1ccc(-c2cnc(NC3CCCC3)[nH]2)cc1
Salmonella typhimurium [5]
  IC50: 52.9 µM
Salmonella typhimurium [1]
  growth inhibition (GI): inactive
Pseudomonas aeruginosa [6]
  IC50: 33.8 µM
Pseudomonas aeruginosa [2]
  growth inhibition (GI): inactive
Pseudomonas aeruginosa [3]
  growth inhibition (GI): inactive
Salmonella typhimurium [11]
  growth inhibition (GI): inactive

## CC(C)CNc1ncc(-c2ccccc2)[nH]1
Salmonella typhimurium [5]
  IC50: 4.9 µM
Salmonella typhimurium [1]
  growth inhibition (GI): inactive
Salmonella typhimurium [9]
  growth inhibition (GI): inactive
Pseudomonas aeruginosa [6]
  IC50: 1.2 µM
Pseudomonas aeruginosa [2]
  growth inhibition (GI): inactive
Pseudomonas aeruginosa [12]
  growth inhibition (GI): inactive

## O[C@@]1(c2ccccc2)C[n+]2cccnc2N1C1CCCCCCC1
Salmonella typhimurium [5]
  IC50: 58.4 µM
Salmonella typhimurium [1]
  growth inhibition (GI): Active
Pseudomonas aeruginosa [6]
  IC50: 48.6 µM
Pseudomonas aeruginosa [2]
  growth inhibition (GI): Active
Salmonella typhimurium [11]
  growth inhibition (GI): Active
Pseudomonas aeruginosa [13]
  growth inhibition (GI): Active

## CCCCCNc1ncc(-c2ccc(Br)cc2)[nH]1
Salmonella typhimurium [5]
  IC50: 3.1 µM
Salmonella typhimurium [1]
  growth inhibition (GI): inactive
Salmonella typhimurium [9]
  growth inhibition (GI): Active
Pseudomonas aeruginosa [6]
  IC50: 10.2 µM
Pseudomonas aeruginosa [2]
  growth inhibition (GI): inactive
Salmonella typhimurium [7]
  growth inhibition (GI): Active
Pseudomonas aeruginosa [8]
  growth inhibition (GI): inactive

## Nc1ncc(-c2ccc(Br)cc2)[nH]1
Pseudomonas aeruginosa [2]
  growth inhibition (GI): inactive
Pseudomonas aeruginosa [3]
  growth inhibition (GI): Active
Pseudomonas aeruginosa [14]
  growth inhibition (GI): inactive

## O[C@@]1(c2ccc(Cl)cc2)C[n+]2cccnc2N1C1CCCCC1
Salmonella typhimurium [5]
  IC50: 33 µM
Salmonella typhimurium [1]
  growth inhibition (GI): Active
Pseudomonas aeruginosa [6]
  IC50: 16.4 µM
Pseudomonas aeruginosa [2]
  growth inhibition (GI): inactive
Salmonella typhimurium [11]
  growth inhibition (GI): Active
Pseudomonas aeruginosa [13]
  growth inhibition (GI): Active

## Nc1ncc(-c2ccccc2)[nH]1
Salmonella typhimurium [1]
  growth inhibition (GI): inactive
Pseudomonas aeruginosa [2]
  growth inhibition (GI): inactive
Pseudomonas aeruginosa [13]
  growth inhibition (GI): inactive
Salmonella typhimurium [15]
  growth inhibition (GI): inactive

## O[C@@]1(c2ccccc2)C[n+]2cccnc2N1C1CCCCC1
Salmonella typhimurium [5]
  IC50: 139 µM
Salmonella typhimurium [1]
  growth inhibition (GI): Active
Pseudomonas aeruginosa [6]
  IC50: 22.4 µM
Pseudomonas aeruginosa [2]
  growth inhibition (GI): inactive
Pseudomonas aeruginosa [13]
  growth inhibition (GI): Active

## CCCCCCCCNc1ncc(-c2cccc(Br)c2)[nH]1
Salmonella typhimurium [5]
  IC50: 44.6 µM
Salmonella typhimurium [1]
  growth inhibition (GI): inactive
Pseudomonas aeruginosa [6]
  IC50: > 800 µM
Salmonella typhimurium [11]
  growth inhibition (GI): inactive

## CCCCCCCCCCCN1c2nccc[n+]2C[C@@]1(O)c1ccccc1.[Br-]
Salmonella typhimurium [5]
  IC50: 24.6 µM
Salmonella typhimurium [1]
  growth inhibition (GI): Active
Salmonella typhimurium [9]
  growth inhibition (GI): Active
Pseudomonas aeruginosa [6]
  IC50: > 800 µM
Pseudomonas aeruginosa [16]
  growth inhibition (GI): > 25%

## CC(C)CNc1ncc(-c2ccc(Cl)cc2)[nH]1
Salmonella typhimurium [5]
  IC50: 2 µM
Salmonella typhimurium [1]
  growth inhibition (GI): inactive
Salmonella typhimurium [9]
  growth inhibition (GI): Active
Pseudomonas aeruginosa [6]
  IC50: 0.9 µM
Pseudomonas aeruginosa [2]
  growth inhibition (GI): inactive
Salmonella typhimurium [7]
  growth inhibition (GI): inactive
Pseudomonas aeruginosa [12]
  growth inhibition (GI): inactive

## CCCNc1ncc(-c2ccc(Cl)c(Cl)c2)[nH]1
Salmonella typhimurium [5]
  IC50: 10.9 µM
Salmonella typhimurium [1]
  growth inhibition (GI): inactive
Pseudomonas aeruginosa [6]
  IC50: 27.7 µM
Salmonella typhimurium [7]
  growth inhibition (GI): inactive

## CCCCCNc1ncc(-c2ccc(Cl)c(Cl)c2)[nH]1
Salmonella typhimurium [5]
  IC50: 2.2 µM
Pseudomonas aeruginosa [6]
  IC50: 0.7 µM
Pseudomonas aeruginosa [2]
  growth inhibition (GI): inactive
Pseudomonas aeruginosa [12]
  growth inhibition (GI): inactive
